# How the values were obtained:
# [1] = molecular target: E3 ubiquitin-protein ligase Mdm2 (Homo sapiens, UniProt Q00987); assay: Inhibition of p53-Hdm2 interaction by FP assay
# JAR [2] = assay: Induction of PIG3 production in JAR cells at 1.1 uM; format: functional, Homo sapiens
# How it was run: (§1)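 JAR cells were treated with compound at 1.1, 3.3, 10 or 30 μM. PIG-3 protein was measured by ELISA and normalized to cellular protein, reported as ng/mg.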
# JAR [3] = assay: Induction of PIG3 production in JAR cells at 3.3 uM; format: functional, Homo sapiens; how it was run: as §1
# JAR [4] = assay: Induction of PIG3 production in JAR cells at 10 uM; format: functional, Homo sapiens; how it was run: as §1
# JAR [5] = assay: Induction of PIG3 production in JAR cells at 30 uM; format: functional, Homo sapiens; how it was run: as §1
# Chain of E3 ubiquitin-protein ligase Mdm2 (Q00987 whole entry): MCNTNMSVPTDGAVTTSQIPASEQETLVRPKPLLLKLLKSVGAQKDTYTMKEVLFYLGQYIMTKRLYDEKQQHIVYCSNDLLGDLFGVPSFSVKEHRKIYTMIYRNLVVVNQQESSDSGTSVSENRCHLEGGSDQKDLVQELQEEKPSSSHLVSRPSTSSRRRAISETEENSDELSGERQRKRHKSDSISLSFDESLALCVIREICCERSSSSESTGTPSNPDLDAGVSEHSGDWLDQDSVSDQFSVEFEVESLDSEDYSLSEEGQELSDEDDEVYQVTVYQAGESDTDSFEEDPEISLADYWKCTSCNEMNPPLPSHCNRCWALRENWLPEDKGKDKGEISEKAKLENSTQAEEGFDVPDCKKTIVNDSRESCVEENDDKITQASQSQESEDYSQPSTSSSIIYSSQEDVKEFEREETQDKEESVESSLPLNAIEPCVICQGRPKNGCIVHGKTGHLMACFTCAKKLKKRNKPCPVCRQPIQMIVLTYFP
SMILES,IC50 [1],Activity (JAR [2]),Activity (JAR [3]),Activity (JAR [4]),Activity (JAR [5])
C=CCOc1cc(Cl)ccc1CN1C(=O)c2cc(I)ccc2N(CCOCCOC)C(=O)[C@@H]1c1ccc(Cl)cc1,> 12.5 µM,,,,
C[C@H](c1cc(O)c(Cl)cc1N)N1C(=O)c2cc(I)ccc2N(CCN2CCOCC2)C(=O)[C@@H]1c1ccc(Cl)cc1,,34 ng/mg,54 ng/mg,111 ng/mg,
C[C@H](c1cc(F)c(Cl)cc1N)N1C(=O)c2cc(I)ccc2N(CCN2CCOCC2)C(=O)[C@@H]1c1ccc(Cl)cc1,,37 ng/mg,110 ng/mg,313 ng/mg,
COCCOCCN1C(=O)[C@H](c2ccc(Cl)cc2)N(Cc2ccc(Cl)cc2O)C(=O)c2cc(I)ccc21,,62.3 ng/mg,74 ng/mg,99 ng/mg,
CN(C)CCCN1C(=O)[C@H](c2ccc(Cl)cc2)N(Cc2ccc(Cl)cc2N)C(=O)c2cc(I)ccc21,,36 ng/mg,68 ng/mg,-92 ng/mg,
CN1CCN(CCCCN2C(=O)[C@H](c3ccc(Cl)cc3)N(Cc3ccc(Cl)cc3N)C(=O)c3cc(I)ccc32)CC1,,43 ng/mg,125 ng/mg,32 ng/mg,
Nc1cc(Cl)ccc1CN1C(=O)c2cc(I)ccc2N(CCCN2CCOCC2)C(=O)[C@@H]1c1ccc(Cl)cc1,,55 ng/mg,184 ng/mg,375 ng/mg,
C[C@H](c1ccc(Cl)cc1N)N1C(=O)c2cc(I)ccc2N(CCN2CCOCC2)C(=O)[C@@H]1c1ccc(Cl)cc1,,79 ng/mg,234 ng/mg,395 ng/mg,
COCCOCCN1C(=O)[C@H](c2ccc(Cl)cc2)N([C@H](C)c2ccc(Cl)cc2N)C(=O)c2cc(I)ccc21,,78 ng/mg,218 ng/mg,375 ng/mg,
CN(C)CCCCN1C(=O)[C@H](c2ccc(Cl)cc2)N(Cc2ccc(Cl)cc2N)C(=O)c2cc(I)ccc21,,32 ng/mg,79 ng/mg,-136 ng/mg,
CC(c1ccc(Cl)cc1N)N1C(=O)c2cc(I)ccc2N(CCCCC(=O)O)C(=O)[C@@H]1c1ccc(Cl)cc1 (stereo not given in full),,44 ng/mg,77 ng/mg,,
CC(c1ccc(Cl)cc1)N1C(=O)c2cc(I)ccc2N(CCCCC(=O)O)C(=O)[C@@H]1c1ccc(Cl)cc1 (stereo not given in full),,60 ng/mg,79.7 ng/mg,208.7 ng/mg,484.3 ng/mg
Nc1cc(Cl)ccc1CN1C(=O)c2cc(I)ccc2N(CCCCC(=O)O)C(=O)[C@@H]1c1ccc(Cl)cc1,,47 ng/mg,74 ng/mg,196 ng/mg,
CN1CCN(CCCN2C(=O)[C@H](c3ccc(Cl)cc3)N(Cc3ccc(Cl)cc3N)C(=O)c3cc(I)ccc32)CC1,,57 ng/mg,198 ng/mg,385 ng/mg,

# Reference: ChEMBL document CHEMBL1138098, “Novel 1,4-benzodiazepine-2,5-diones as Hdm2 antagonists with improved cellular activity” (Bioorg Med Chem Lett, 2006)
